In brackets after ≈: the same amount, converted by molar mass.
Legend:
KB [1] = assay: Cytotoxicity against human KB cells at 1 uM; type: cell-based
HCT-116 [2] = assay: Cytotoxicity against human HCT116 cells at 10 uM; type: cell-based; conditions: hct-116, 10 µM
KB [3] = assay: Cytotoxicity against human KB cells at 10 uM; type: cell-based
Staphylococcus aureus [4] = assay: Antibacterial activity against Staphylococcus aureus CIP 103428 after 18 hrs by broth microdilution method; type: functional; conditions: CIP 103428, 18 h
Method in brief: (§1)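 MIC by broth microdilution per ISO 20776-1:2006 and CLSI M07-A8. Inoculum 10^6 cfu/ml in Mueller-Hinton broth with compound serially diluted, final concentrations 2 to 128 ug/ml, duplicate rows, no-drug growth control. Incubation 18 h at 37 °C. MIC taken as lowest concentration giving complete inhibition of visible growth. Each compound tested at least twice.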

Staphylococcus aureus [5] = assay: Antibacterial activity against Staphylococcus aureus CIP 65.6 after 18 hrs by broth microdilution method; type: functional; conditions: CIP 65.6, 18 h; method in brief: as §1
[6] = tested on: Staphylococcus epidermidis; assay: Antibacterial activity against Staphylococcus epidermidis CIP 81.55 after 18 hrs by broth microdilution method; type: functional; conditions: CIP 81.55, 18 h; method in brief: as §1
Staphylococcus aureus [7] = assay: Antibacterial activity against Staphylococcus aureus ATCC 25923 after 18 hrs by broth microdilution method; type: functional; conditions: ATCC 25923, 18 h; method in brief: as §1
Staphylococcus aureus [8] = assay: Antibacterial activity against Staphylococcus aureus ATCC 6538 after 18 hrs by broth microdilution method; type: functional; conditions: ATCC 6538, 18 h; method in brief: as §1
[9] = tested on: Staphylococcus epidermidis; assay: Antibacterial activity against Staphylococcus epidermidis CIP 103627 after 18 hrs by broth microdilution method; type: functional; conditions: CIP 103627, 18 h; method in brief: as §1
[10] = tested on: Staphylococcus epidermidis; assay: Antibacterial activity against Staphylococcus epidermidis ATCC 12228 after 18 hrs by broth microdilution method; type: functional; conditions: ATCC 12228, 18 h; method in brief: as §1
Staphylococcus aureus [11] = assay: Antibacterial activity against Staphylococcus aureus ATCC 9144 after 18 hrs by broth microdilution method; type: functional; conditions: ATCC 9144, 18 h; method in brief: as §1
MRC5 [12] = assay: Cytotoxicity against human MRC5 cells at 10 uM; type: cell-based; conditions: mrc5, 10 µM
Staphylococcus aureus [13] = assay: Antibacterial activity against Staphylococcus aureus ATCC 29213 after 18 hrs by broth microdilution method; type: functional; conditions: ATCC 29213, 18 h; method in brief: as §1
HCT-116 [14] = assay: Cytotoxicity against human HCT116 cells at 1 uM; type: cell-based; conditions: hct-116, 1 µM
MRC5 [15] = assay: Cytotoxicity against human MRC5 cells at 1 uM; type: cell-based; conditions: mrc5, 1 µM
Staphylococcus aureus [16] = assay: Antibacterial activity against methicillin-resistant Staphylococcus aureus ATCC 33592 after 18 hrs by broth microdilution method; type: functional; conditions: ATCC 33592, 18 h
Method in brief: (§2)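 Broth microdilution following ISO 20776-1:2006 and CLSI M07-A8, in Mueller-Hinton broth. Inoculum was 10^6 cfu/ml, with compound serial dilutions spanning 2 to 128 ug/ml and a compound-free growth control well. Plates were incubated 18 h at 37 °C. MIC was the lowest concentration giving complete inhibition of visible growth. Each compound was tested at least twice.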

Streptococcus pneumoniae [17] = assay: Antibacterial activity against Streptococcus pneumoniae ATCC 49619 after 18 hrs by broth microdilution method; type: functional; conditions: ATCC 49619, 18 h
Method in brief: (§3)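 MIC by broth microdilution per ISO 20776-1:2006 and CLSI M07-A8. Inoculum 10^6 cfu/ml in Mueller-Hinton broth […]. Compound serially diluted, final 2 to 128 ug/ml, duplicate rows, no-drug growth control. Read after 18 h at 37 °C as lowest concentration fully inhibiting visible growth. At least two experiments.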

Staphylococcus aureus [18] = assay: Antibacterial activity against vancomycin intermediate Staphylococcus aureus […] after 18 hrs by broth microdilution method; type: functional; method in brief: as §2
Staphylococcus aureus [19] = assay: Antibacterial activity against methicillin-resistant Staphylococcus aureus CIP 65.25 after 18 hrs by broth microdilution method; type: functional; conditions: CIP 65.25, 18 h; method in brief: as §2
Streptococcus pneumoniae [20] = assay: Antibacterial activity against Streptococcus pneumoniae ATCC 6303 after 18 hrs by broth microdilution method; type: functional; conditions: ATCC 6303, 18 h; method in brief: as §3

SMILES | Activity (KB [1]) | Activity (HCT-116 [2]) | Activity (KB [3]) | MIC (Staphylococcus aureus [4]) [µg/mL] | MIC (Staphylococcus aureus [5]) [µg/mL] | MIC [6] [µg/mL] | MIC (Staphylococcus aureus [7]) [µg/mL] | MIC (Staphylococcus aureus [8]) [µg/mL] | MIC [9] [µg/mL] | MIC [10] [µg/mL] | MIC (Staphylococcus aureus [11]) [µg/mL] | Activity (MRC5 [12]) | MIC (Staphylococcus aureus [13]) [µg/mL] | Activity (HCT-116 [14]) | Activity (MRC5 [15]) | MIC (Staphylococcus aureus [16]) [µg/mL] | MIC (Streptococcus pneumoniae [17]) [µg/mL] | MIC (Staphylococcus aureus [18]) [µg/mL] | MIC (Staphylococcus aureus [19]) [µg/mL] | MIC (Streptococcus pneumoniae [20]) [µg/mL]
CC(C)CC(NO)c1c[nH]c2ccc(Cl)cc12 (stereo unspecified) | Non-toxic | Non-toxic | Non-toxic | 16 (≈ 63.3 µM) | 16 (≈ 63.3 µM) | 32 (≈ 127 µM) | 16 (≈ 63.3 µM) | 16 (≈ 63.3 µM) | 32 (≈ 127 µM) | 32 (≈ 127 µM) | 16 (≈ 63.3 µM) | Non-toxic | 16 (≈ 63.3 µM) | Non-toxic | Non-toxic |  |  |  |  | 
CC(C)(C)OC(=O)NCC(c1c[nH]c2ccc(I)cc12)N(O)Cc1ccccc1 (stereo unspecified) | Non-toxic |  |  | 8 (≈ 15.8 µM) | 8 (≈ 15.8 µM) | 8 (≈ 15.8 µM) | 8 (≈ 15.8 µM) | 8 (≈ 15.8 µM) | 8 (≈ 15.8 µM) | 8 (≈ 15.8 µM) | 8 (≈ 15.8 µM) |  | 8 (≈ 15.8 µM) | Non-toxic | Non-toxic | 8 (≈ 15.8 µM) | 64 (≈ 126 µM) | 8 (≈ 15.8 µM) | 8 (≈ 15.8 µM) | 64 (≈ 126 µM)
CC(C)(C)OC(=O)NCC(c1c[nH]c2ccc(Br)cc12)N(O)Cc1ccccc1 (stereo unspecified) | Non-toxic | Non-toxic | Non-toxic | 8 (≈ 17.4 µM) | 8 (≈ 17.4 µM) | 16 (≈ 34.8 µM) | 8 (≈ 17.4 µM) | 8 (≈ 17.4 µM) | 16 (≈ 34.8 µM) | 16 (≈ 34.8 µM) | 8 (≈ 17.4 µM) | Non-toxic | 8 (≈ 17.4 µM) | Non-toxic | Non-toxic | 16 (≈ 34.8 µM) | 128 (≈ 278 µM) | 8 (≈ 17.4 µM) | 16 (≈ 34.8 µM) | 128 (≈ 278 µM)
CC(NO)c1c[nH]c2ccc(I)cc12 (stereo unspecified) | Non-toxic | Non-toxic | Non-toxic | 64 (≈ 212 µM) | 64 (≈ 212 µM) | 32 (≈ 106 µM) | 64 (≈ 212 µM) | 64 (≈ 212 µM) | 32 (≈ 106 µM) | 32 (≈ 106 µM) | 64 (≈ 212 µM) | Non-toxic | 64 (≈ 212 µM) | Non-toxic | Non-toxic |  |  |  |  | 
CC(C)(C)OC(=O)NCC(c1c[nH]c2cc(Cl)ccc12)N(O)Cc1ccccc1 (stereo unspecified) | Non-toxic |  |  | 16 (≈ 38.5 µM) | 16 (≈ 38.5 µM) | 16 (≈ 38.5 µM) | 16 (≈ 38.5 µM) | 16 (≈ 38.5 µM) | 16 (≈ 38.5 µM) | 16 (≈ 38.5 µM) | 16 (≈ 38.5 µM) |  | 16 (≈ 38.5 µM) | Non-toxic | Non-toxic | 16 (≈ 38.5 µM) | > 128 | 16 (≈ 38.5 µM) | 16 (≈ 38.5 µM) | > 128
CC(C)CC(c1c[nH]c2ccccc12)N(O)Cc1ccccc1 (stereo unspecified) | Non-toxic | Non-toxic | Non-toxic | 32 (≈ 104 µM) | 32 (≈ 104 µM) | 16 (≈ 51.9 µM) | 32 (≈ 104 µM) | 32 (≈ 104 µM) | 16 (≈ 51.9 µM) | 16 (≈ 51.9 µM) | 32 (≈ 104 µM) | Non-toxic | 32 (≈ 104 µM) | Non-toxic | Non-toxic |  |  |  |  | 
CC(C)(C)OC(=O)NCC(c1c[nH]c2ccc(Cl)cc12)N(O)Cc1ccccc1 (stereo unspecified) | Non-toxic |  |  | 16 (≈ 38.5 µM) | 16 (≈ 38.5 µM) | 16 (≈ 38.5 µM) | 16 (≈ 38.5 µM) | 16 (≈ 38.5 µM) | 16 (≈ 38.5 µM) | 16 (≈ 38.5 µM) | 16 (≈ 38.5 µM) |  | 16 (≈ 38.5 µM) | Non-toxic | Non-toxic | 16 (≈ 38.5 µM) | 64 (≈ 154 µM) | 16 (≈ 38.5 µM) | 16 (≈ 38.5 µM) | 64 (≈ 154 µM)

— ChEMBL document CHEMBL1777764, “Synthesis and evaluation of 1-(1H-indol-3-yl)ethanamine derivatives as new antibacterial agents” (Bioorg Med Chem, 2011)
